pIC50: −log10 of the molar value. ≈ marks a conversion by molar mass, not a printed value.
How the values were obtained:
Plasmodium falciparum [1] = assay: Antimalarial activity against Plasmodium falciparum K1 assessed as parasite growth inhibition after 72 hrs by MSF assay; type: functional, organism-based; conditions: K1, 72 h
In short: (§1)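 P. falciparum cultures in RPMI-1640-FBS; DMSO stock 5 mg/ml diluted in medium, duplicate wells; 1.0% parasitized cell suspension at 0.8% parasitemia. Incubated 37 °C, 5% CO2 air mixture, 72 h. Lysis buffer with 2× SYBR Green I added, 1 h at 37 °C. Fluorescence read at 485 ± 20 nm excitation / 530 ± 20 nm emission; IC50 by logit regression.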

Plasmodium yoelii = assay: Antimalarial activity against Plasmodium yoelii infected in erythrocytes assessed as inhibition of beta-hematin formation after 16 hrs by BHIA assay; type: functional, cell-free
In short: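 Plasma from infected animal blood at 50% parasitemia (cardiac puncture into 2.0% citrate, spun 5000 rpm, 10 min, 4 °C). Reaction in 1.0 mL: 100 mM sodium acetate pH 5.1, hemin as substrate, plasma, 1–20 µg compound; controls without compound. Triplicate, 37 °C, 16 h, rotary shaker. Pellet washed, dissolved in 2 N NaOH, absorbance 400 nm; IC50 by nonlinear regression of dose-response.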

Plasmodium falciparum [2] = assay: Antimalarial activity against Plasmodium falciparum 3D7 assessed as parasite growth inhibition after 72 hrs by MSF assay; type: functional, organism-based; conditions: 3D7, 72 h; in short: as §1
[3] = Selectivity index, ratio of CC50 for african green monkey Vero cells to IC50 for Plasmodium falciparum K1; type: functional
Vero = assay: Cytotoxicity against african green monkey Vero cells assessed as growth inhibition after 24 hrs by MTS assay; type: cell-based; conditions: Chlorocebus sabaeus
In short: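 Vero cells plated at 20,000 per well in MEM with antibiotics + 10% FBS, allowed to adhere overnight at 37 °C, 5% CO2. Compound dilutions added in MEM + 10% FBS; known toxic compound positive control, DMSO negative control. After 24 h, MTS added, 2 h at 37 °C, absorbance 490 nm; DMSO wells taken as 100% survival.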

[4] = test system: Mycobacterium tuberculosis; assay: Antitubercular activity Mycobacterium tuberculosis H37Rv assessed as growth inhibition after 4 weeks; type: functional; conditions: 672 h
In short: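 M. tuberculosis H37Rv from Lowenstein-Jensen culture, harvested in N-saline with 0.05% Tween-80 and made single-cell with glass beads. Working inoculum 2 × 10⁷ cfu/mL spread on drug-containing slanted solid medium. Incubated 37 °C for 4 weeks, watching for colonies. Drug-free tubes as control, isoniazid as reference. MIC taken as the lowest concentration giving complete growth inhibition at this inoculum.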

[5] = Cytotoxicity against mouse bone marrow derived macrophage assessed as growth inhibition after 48 hrs by MTS assay; type: cell-based
In short: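 Macrophages washed, plated at 10^5 cells per well in supplemented DMEM, 37 °C, 5% CO2, medium changed every 3rd day, used after 5 days. Compounds added in antibiotic-free, FBS-supplemented DMEM for 48 h at 37 °C, 5% CO2. MTS added for 2 h, absorbance 490 nm; DMSO wells taken as 100% survival.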

| Structure (SMILES) | pIC50 (Plasmodium falciparum [1]) | IC50 (Plasmodium yoelii) [mg/L] | pIC50 (Plasmodium falciparum [2]) | Ratio CC50/IC50 [3] | pIC50 (Vero) | MIC [4] [µM] | pIC50 [5] |
| --- | --- | --- | --- | --- | --- | --- | --- |
| O=C1/C(=C/c2ccccc2)SC(=S)N1CCNc1ccnc2cc(Cl)ccc12 | 6.98 | 8.21 (≈ 19.3 µM) | 7.23 | 29.16 |  |  |  |
| O=C1CSC(=S)N1CCCNc1ccnc2cc(Cl)ccc12 | 7.35 | 8.16 (≈ 23.2 µM) | 6.70 | 88.3 |  |  |  |
| CN(C)c1ccc(/C=C2\SC(=S)N(CCCNc3ccnc4cc(Cl)ccc34)C2=O)cc1 | 7.18 | 6.35 (≈ 13.1 µM) | 7.31 | 4195.05 |  |  |  |
| O=C1/C(=C/c2ccc([N+](=O)[O-])cc2)SC(=S)N1CCCNc1ccnc2cc(Cl)ccc12 | 7.34 | 3.23 (≈ 6.66 µM) | 7.63 | 180.38 |  |  |  |
| O=C1/C(=C/c2ccc(F)cc2)SC(=S)N1CCCNc1ccnc2cc(Cl)ccc12 | 7.88 | 4.3 (≈ 9.39 µM) | 7.03 | 2083.58 |  |  |  |
| CO[C@H]1/C=C/O[C@@]2(C)Oc3c(C)c(O)c4c(O)c(c(/C=N/N5CCN(C)CC5)c(O)c4c3C2=O)NC(=O)/C(C)=C\C=C\[C@H](C)[C@H](O)[C@@H](C)[C@@H](O)[C@@H](C)[C@H](OC(C)=O)[C@@H]1C [RIFAMPIN] |  |  |  |  | < 4.00 | 0.243 (≈ 0.2 µg/mL) | < 4.00 |
| COc1ccc(/C=C2\SC(=S)N(CCCNc3ccnc4cc(Cl)ccc34)C2=O)c2ccccc12 | 7.23 | 2.65 (≈ 5.1 µM) | 7.04 | 64.55 |  |  |  |
| COc1cc(/C=C2\SC(=S)N(CCNc3ccnc4cc(Cl)ccc34)C2=O)cc(OC)c1OC | 7.23 | 7.31 (≈ 14.2 µM) | 7.46 | 88.79 |  |  |  |
| COc1cc(/C=C2\SC(=S)N(CCCNc3ccnc4cc(Cl)ccc34)C2=O)cc(OC)c1OC | 7.37 | 3.33 (≈ 6.28 µM) | 7.25 | 193.92 |  |  |  |
| CN(C)c1ccc(/C=C2\SC(=S)N(CCCCNc3ccnc4cc(Cl)ccc34)C2=O)cc1 | 7.26 | 4.23 (≈ 8.51 µM) | 7.51 | 422.41 |  |  |  |
| CCc1ccc(/C=C2\SC(=S)N(CCCCNc3ccnc4cc(Cl)ccc34)C2=O)cc1 | 6.84 | 6.21 (≈ 12.9 µM) | 7.26 | 102.86 |  |  |  |
| O=C1/C(=C/c2ccncc2)SC(=S)N1CCCCNc1ccnc2cc(Cl)ccc12 | 6.51 | 6.3 (≈ 13.8 µM) | 7.03 | 60.39 |  |  |  |
| O=C1/C(=C/c2ccc(Cl)cc2)SC(=S)N1CCCNc1ccnc2cc(Cl)ccc12 | 7.03 | 3.26 (≈ 6.87 µM) | 7.12 | 442.83 |  |  |  |
| O=C1/C(=C/c2ccco2)SC(=S)N1CCCCNc1ccnc2cc(Cl)ccc12 | 6.82 | 2.78 (≈ 6.26 µM) | 7.46 | 92.72 | < 4.00 | 6.25 (≈ 2.77 µg/mL) | 4.15 |
| CCN(CC)CCCC(C)Nc1ccnc2cc(Cl)ccc12 (stereo not drawn) [CHLOROQUINE] |  | 4.3 (≈ 13.4 µM) |  |  |  |  |  |
| COc1ccc(/C=C2\SC(=S)N(CCCCNc3ccnc4cc(Cl)ccc34)C2=O)c2ccccc12 | 6.55 | 4.05 (≈ 7.58 µM) | 6.55 | 356.27 | < 4.00 | 6.25 (≈ 3.34 µg/mL) | < 4.00 |
| O=C1/C(=C/c2ccc([N+](=O)[O-])cc2)SC(=S)N1CCCCNc1ccnc2cc(Cl)ccc12 | 7.05 | 17.3 (≈ 34.7 µM) | 7.40 | 3720.88 |  |  |  |
| O=C1/C(=C/c2ccccc2)SC(=S)N1CCCCNc1ccnc2cc(Cl)ccc12 | 6.82 | 4.03 (≈ 8.88 µM) | 7.36 | 113.53 |  |  |  |
| O=C1CSC(=S)N1CCNc1ccnc2cc(Cl)ccc12 | 7.10 | 4.9 (≈ 14.5 µM) | 6.74 | 112.54 |  |  |  |
| O=C1/C(=C/c2cccc([N+](=O)[O-])c2)SC(=S)N1CCCNc1ccnc2cc(Cl)ccc12 | 7.30 | 3.93 (≈ 8.1 µM) | 7.02 | 106.4 |  |  |  |
| COc1cc(/C=C2\SC(=S)N(CCCCNc3ccnc4cc(Cl)ccc34)C2=O)cc(OC)c1OC | 7.15 | 3.93 (≈ 7.22 µM) | 7.37 | 110.08 |  | 12.5 (≈ 6.8 µg/mL) |  |
| O=C1/C(=C/c2ccccc2[N+](=O)[O-])SC(=S)N1CCCNc1ccnc2cc(Cl)ccc12 | 7.08 | 3.3 (≈ 6.8 µM) | 7.42 | 639.19 | < 4.00 | 6.25 (≈ 3.03 µg/mL) | 4.15 |
| O=C1/C(=C/c2ccccn2)SC(=S)N1CCNc1ccnc2cc(Cl)ccc12 | < 5.96 | 16.5 (≈ 38.6 µM) | < 5.93 |  |  |  |  |
| O=C1CSC(=S)N1CCCCNc1ccnc2cc(Cl)ccc12 | 7.24 | 6.21 (≈ 17 µM) | 6.62 | 75.44 |  | 12.5 (≈ 4.57 µg/mL) |  |
| CCc1ccc(/C=C2\SC(=S)N(CCNc3ccnc4cc(Cl)ccc34)C2=O)cc1 | 7.02 | 6.73 (≈ 14.8 µM) | 7.37 | 17.51 |  |  |  |
| NNC(=O)c1ccncc1 [ISONIAZID] |  |  |  |  | < 4.00 | 0.217 (≈ 0.0298 µg/mL) | < 4.00 |
| O=C1/C(=C/c2ccc([N+](=O)[O-])cc2)SC(=S)N1CCNc1ccnc2cc(Cl)ccc12 | 6.08 | 12.8 (≈ 27.1 µM) | 6.06 | 56.19 |  |  |  |

Reference: ChEMBL document CHEMBL2331443, “Synthesis and biological evaluation of a new class of 4-aminoquinoline-rhodanine hybrid as potent anti-infective agents” (Eur J Med Chem, 2013)
